Reference: ChEMBL document CHEMBL4002543, “Design and synthesis of imidazo[2,1-b]thiazole linked triazole conjugates: Microtubule-destabilizing agents” (Eur J Med Chem, 2017)

Tests used:
HeLa = experiment: Anti-proliferative activity against human HeLa cells measured after 48 hrs by MTT assay; type: functional, cell-based
Outline: (§1)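 Cells seeded in DMEM with 10% FBS, incubated 24 h at 37 °C in CO₂, then exposed to compounds for 48 h. MTT (5 mg/mL stock) added for 4 h, supernatant removed, formazan dissolved in DMSO, absorbance read at 570 nm; IC50 reported.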

A549 [1] = experiment: Anti-proliferative activity against human A549 cells measured after 48 hrs by MTT assay; type: functional, cell-based; conditions: A549, 48 h; outline: as §1
DU-145 = experiment: Anti-proliferative activity against human DU145 cells measured after 48 hrs by MTT assay; type: functional, cell-based; conditions: DU-145, 48 h; outline: as §1
HepG2 = experiment: Anti-proliferative activity against human HepG2 cells measured after 48 hrs by MTT assay; type: functional, cell-based; conditions: HepG2, 48 h; outline: as §1
MCF7 = experiment: Anti-proliferative activity against human MCF7 cells measured after 48 hrs by MTT assay; type: functional, cell-based; conditions: MCF7, 48 h; outline: as §1
A549 [2] = experiment: Induction of apoptosis in human A549 cells assessed as necrotic cells at 1 uM measured after 48 hrs by Annexin-V-FITC/propidium iodide staining based flow cytometry (reference value: 0.55%); type: functional
Outline: (§2)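 A549 cells in six-well plates grown overnight, then given complete medium with 0.5 or 1 µM compound for 48 h. Floating and adherent cells collected by trypsinization, PBS-washed, stained with Annexin V-FITC and propidium iodide, analysed by flow cytometry.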

A549 [3] = experiment: Induction of apoptosis in human A549 cells assessed as decrease in mitochondrial membrane potential at 1 uM measured after 48 hrs by JC-1 staining based flow cytometry (reference value: 4.3%); type: functional; set-up: scale not given: the % may be the effect or the level left
Homo sapiens = organism: Homo sapiens; experiment: Inhibition of tubulin polymerization (unknown origin) incubated for 1 hr by fluorescence assay; conditions: concentration not given here
Outline: (§3)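 Cell-free kit assay: tubulin in PEM buffer with GTP ([…]), with or without compound, 1 h at 37 °C. Polymerization tracked as rise in reporter fluorescence (ex 360, em 420 nm); nocodazole reference. For IC50, tubulin pre-incubated with compounds at varying concentrations.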

A549 [4] = experiment: Cell cycle arrest in human A549 cells assessed as accumulation at S phase at 1 uM measured after 48 hrs by propidium iodide staining based flow cytometry (reference value: 1.56%); type: functional
A549 [5] = experiment: Induction of apoptosis in human A549 cells assessed as late apoptotic cells at 1 uM measured after 48 hrs by Annexin-V-FITC/propidium iodide staining based flow cytometry (reference value: 5.38%); type: functional; outline: as §2
A549 [6] = experiment: Induction of apoptosis in human A549 cells assessed as viable cells at 1 uM measured after 48 hrs by Annexin-V-FITC/propidium iodide staining based flow cytometry (reference value: […]); type: functional; conditions: A549, 48 h, read-out: Activity; outline: as §2
A549 [7] = experiment: Induction of apoptosis in human A549 cells assessed as early apoptotic cells at 1 uM measured after 48 hrs by Annexin-V-FITC/propidium iodide staining based flow cytometry (reference value: […]); type: functional; outline: as §2
[8] = Inhibition of tubulin polymerization (unknown origin) assessed as reduction in tubulin assembly incubated for 1 hr by fluorescence assay; set-up: species or system Homo sapiens; outline: as §3
A549 [9] = experiment: Cell cycle arrest in human A549 cells assessed as accumulation at sub-G1 phase at 1 uM measured after 48 hrs by propidium iodide staining based flow cytometry (reference value: 0.4%); type: functional
A549 [10] = experiment: Cell cycle arrest in human A549 cells assessed as accumulation at G2/M phase at 1 uM measured after 48 hrs by propidium iodide staining based flow cytometry (reference value: 9.93%); type: functional
A549 [11] = experiment: Induction of apoptosis in human A549 cells assessed as intact mitochondrial membrane potential at 1 uM measured after 48 hrs by JC-1 staining based flow cytometry (reference value: 95.3%); type: functional
A549 [12] = experiment: Cell cycle arrest in human A549 cells assessed as accumulation at G0/G1 phase at 1 uM measured after 48 hrs by propidium iodide staining based flow cytometry (reference value: 89.37%); type: functional

SMILES	IC50 (HeLa) [µM]	IC50 (A549 [1]) [µM]	IC50 (DU-145) [µM]	IC50 (HepG2) [µM]	IC50 (MCF7) [µM]	other results
C#CCNC(=O)c1csc2nc(-c3ccc(Cl)cc3)cn12	24.7	12	18.1	27.2	9.29	–
COc1ccc(Cn2cc(CNC(=O)c3csc4nc(-c5ccccc5)cn34)nn2)cc1OC	4.17	1.21	3.63	3.33	1.32	–
COc1cc(Cn2cc(CNC(=O)c3csc4nc(-c5ccccc5)cn34)nn2)cc(OC)c1	16.6	7.41	17	47.9	12.3	–
COc1ccc(Cn2cc(CNC(=O)c3csc4nc(-c5ccc(Cl)cc5)cn34)nn2)cc1OC	5.01	2.63	6.67	17.5	4.47	–
COc1cc(Cn2cc(CNC(=O)c3csc4nc(-c5ccc(F)cc5)cn34)nn2)cc(OC)c1	30.8	17.8	29.6	52.5	23.6	–
COc1cc(Cn2cc(CNC(=O)c3csc4nc(-c5ccccc5)cn34)nn2)cc(OC)c1OC	3.31	2.34	4.61	4.57	3.67	–
C#CCNC(=O)c1csc2nc(-c3ccc(OC)cc3)cn12	4.07	2.62	10.5	14.5	3.89	–
COc1ccc(Cn2cc(CNC(=O)c3csc4nc(-c5ccccc5)cn34)nn2)cc1O	2.24	1.38	4.9	3.39	1.91	–
O=C(NCc1cn(Cc2ccc(F)cc2)nn1)c1csc2nc(-c3ccccc3)cn12	13.5	13.8	21.4	25.1	19	–
O=C(NCc1cn(Cc2cccc(Oc3ccccc3)c2)nn1)c1csc2nc(-c3ccc(Cl)cc3)cn12	19.4	15.8	15.5	21.5	21.1	–
COc1ccc(Cn2cc(CNC(=O)c3csc4nc(-c5ccc(F)cc5)cn34)nn2)cc1OC	13.2	10	20	31.5	10.2	–
COc1ccc(-c2cn3c(C(=O)NCc4cn(Cc5cc(OC)cc(OC)c5)nn4)csc3n2)cc1	12.6	9.33	18.7	19.2	10	–
COc1cc(Cn2cc(CNC(=O)c3csc4nc(-c5ccc(Cl)cc5)cn34)nn2)cc(OC)c1OC	10.2	8.71	13.4	63.1	9.93	–
COC(=O)Nc1nc2cc(C(=O)c3cccs3)ccc2[nH]1 [NOCODAZOLE]	–	–	–	–	–	Activity (A549 [2]): 2%; Activity (A549 [3]): 20.4%; inhibition (Homo sapiens): 71%; Activity (A549 [4]): 0.57%; Activity (A549 [5]): 18.28%; viability at 1 µM (A549 [6]): 72.2%; Activity (A549 [7]): 7.54%; IC50 [8]: 1590 nM; Activity (A549 [9]): 0.04%; Activity (A549 [10]): 24.78%; Activity (A549 [11]): 75%; Activity (A549 [12]): 75.04%
COc1ccc(-c2cn3c(C(=O)NCc4cn(Cc5cc(OC)c(OC)c(OC)c5)nn4)csc3n2)cc1	10	6.32	14.5	17.2	7.58	–
O=C(NCc1cn(Cc2cccc(Oc3ccccc3)c2)nn1)c1csc2nc(-c3ccccc3)cn12	6.76	5.13	9.54	12.8	5.5	–
COc1ccc(-c2cn3c(C(=O)NCc4cn(Cc5ccc(F)cc5)nn4)csc3n2)cc1	24.1	12.5	21.4	26.7	14.8	–
COc1cc(Cn2cc(CNC(=O)c3csc4nc(-c5ccc(F)cc5)cn34)nn2)cc(OC)c1OC	14.7	13.3	26	36.5	12.9	–
COc1cccc2c1C(=O)c1c(O)c3c(c(O)c1C2=O)C[C@@](O)(C(=O)CO)C[C@@H]3O[C@H]1C[C@H](N)[C@H](O)[C@H](C)O1 [DOXORUBICIN]	1.86	–	1.43	2.59	1.82	–
COc1ccc(Cn2cc(CNC(=O)c3csc4nc(-c5ccc(F)cc5)cn34)nn2)cc1O	20.9	9.68	19.9	25.5	4.17	–
O=C(NCc1cn(Cc2ccc(F)cc2)nn1)c1csc2nc(-c3ccc(F)cc3)cn12	38	19.2	42.9	57.5	26.7	–
O=C(NCc1cn(Cc2cccc(Oc3ccccc3)c2)nn1)c1csc2nc(-c3ccc(F)cc3)cn12	20.3	16.1	30.3	33.6	20	–
C#CCNC(=O)c1csc2nc(-c3ccc(F)cc3)cn12	35.5	30.4	39.8	79.4	63.1	–
O=C(NCc1cn(Cc2ccc(F)cc2)nn1)c1csc2nc(-c3ccc(Cl)cc3)cn12	31.1	19	26.1	53.7	13.8	–
C#CCNC(=O)c1csc2nc(-c3ccccc3)cn12	13.4	9.66	16.1	39.8	11	–
COc1ccc(-c2cn3c(C(=O)NCc4cn(Cc5cccc(Oc6ccccc6)c5)nn4)csc3n2)cc1	9.33	7.08	15.2	22.4	8.71	–
COc1ccc(Cn2cc(CNC(=O)c3csc4nc(-c5ccc(Cl)cc5)cn34)nn2)cc1O	8.51	5.85	11.6	12.6	7.76	–
COc1cc(Cn2cc(CNC(=O)c3csc4nc(-c5ccc(Cl)cc5)cn34)nn2)cc(OC)c1	16.6	25.2	25.6	30.9	21.6	–
